APJ antag = antagonists of human apelin receptor APJ, primary screen, CHO-K1 cells, beta-arrestin complementation, luminescence; P35414; inhibition, % at 20 µM; 0.32% of 330,000 active;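 active = inhibition above about 40% at 20 µM, limit read from the data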;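 also: cells challenged with 10 nM apelin-13 agonist together with compound; plate controls were apelin-13 plus DMSO wells for no effect and DMSO wells lacking apelin-13 for full effect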
Target sequence (P35414 whole entry, looked up): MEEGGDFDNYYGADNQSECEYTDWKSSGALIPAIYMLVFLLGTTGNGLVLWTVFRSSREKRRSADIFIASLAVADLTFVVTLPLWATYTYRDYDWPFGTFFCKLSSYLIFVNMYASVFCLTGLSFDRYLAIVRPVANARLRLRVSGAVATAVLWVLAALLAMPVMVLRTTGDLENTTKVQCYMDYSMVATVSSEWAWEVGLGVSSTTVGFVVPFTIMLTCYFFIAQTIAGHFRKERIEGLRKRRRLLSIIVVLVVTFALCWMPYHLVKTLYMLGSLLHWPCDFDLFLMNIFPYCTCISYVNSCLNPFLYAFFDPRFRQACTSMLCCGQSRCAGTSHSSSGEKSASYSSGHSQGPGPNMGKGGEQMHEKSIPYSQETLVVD
CCR6 antagonist = CCR6 receptor antagonists, primary screen, cell-based, CHO-K1, luminescence, beta-arrestin, uHTS. C-C chemokine receptor type 6 (Homo sapiens), P51684. 0.49% of 340,000 active. CHO-K1 CCR6 PathHunter beta-arrestin, CCL20-stimulated. inhibition, % at 20 µM;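 active = compounds whose inhibition of the agonist-driven luminescence signal at 20 µM reaches about 50%, limit read from the data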;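 also: cells stimulated with CCL20 at 14 nM final; plate controls were DMSO with CCL20 for no effect and DMSO without agonist for full effect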
APJ ag = agonists of human apelin receptor APJ, primary screen, CHO-K1 cells, PathHunter beta-arrestin, luminescence. P35414. 0% DMSO wells, 100% apelin. activation, % at 20 µM. 0.11% of 330,000 active. AID 2520, 2010;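 active = activation more than six SD over the plate average, tested at 20 µM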;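 also: 0% = DMSO alone and 100% = apelin-13 at 10 nM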
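Material: engineered CHO-K1 APJ arrestin reporter cells; amount: 1000 CHO-K1 reporter cells seeded per well; incubation: compound stimulation 90 min at 25 °C, detection 60 min; signal: luminescent beta-gal fragment complementation, chemiluminescent substrate; read-out basis: APJ agonist activity; controls: DMSO-only wells as negative, 10 nM Apelin-13 as positive control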
CXCR6 block = CXCR6 receptor inhibitors, primary screen, cell-based, beta-arrestin, luminescence, CHO-K1 PathHunter, 1536-well. C-X-C chemokine receptor type 6 (Homo sapiens), O00574. inhibition, % at 20 µM. 0.36% of 360,000 active; in the data active = inhibition above about 34%, passing the limit was not always enough;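 also: antagonist mode with CXCL16 agonist at 10 nM final; 0% = 10 nM CXCL16 with DMSO and 100% = unstimulated wells without agonist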
Target sequence (O00574 whole entry, looked up): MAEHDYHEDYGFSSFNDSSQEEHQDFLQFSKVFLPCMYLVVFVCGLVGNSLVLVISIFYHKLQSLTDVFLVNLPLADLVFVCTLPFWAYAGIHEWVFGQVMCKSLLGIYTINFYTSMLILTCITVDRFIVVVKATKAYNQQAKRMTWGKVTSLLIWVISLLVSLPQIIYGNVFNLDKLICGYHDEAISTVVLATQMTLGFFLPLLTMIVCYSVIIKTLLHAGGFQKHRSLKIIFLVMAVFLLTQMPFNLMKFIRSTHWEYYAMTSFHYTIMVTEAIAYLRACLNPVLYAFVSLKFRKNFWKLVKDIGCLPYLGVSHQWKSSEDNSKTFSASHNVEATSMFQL
EBI2 antag = EBI2 receptor antagonists, beta-arrestin recruitment, primary screen, cell-based, luminescence, 7a,25-OHC stimulation, uHTS | G-protein coupled receptor 183 (Homo sapiens), P32249 | 7a,25-OHC stimulated | inhibition, % at 5 µM | 0.81% of 360,000 active | AID 651636, 2012; in the data active = inhibition above about 38%;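 also: enzyme fragment complementation signal reports receptor beta-arrestin coupling in cells; 0% = agonist plus DMSO wells and 100% = wells without agonist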
EBI2 antag conf = EBI2 antagonist hit retest, beta-arrestin, confirmation, cell-based, single concentration, luminescence, 7a,25-OHC stimulation | 7a,25-OHC antagonism | AID 651997, 2013 | shares compounds with EBI2 antag | 29% of 2,400 active | inhibition, % at 5 µM;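 active = inhibition of at least 50%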
EBI2 agonist = EBI2 agonist activity of antagonist hits, confirmation, counter-screen for EBI2 antagonist project, cell-based, single concentration, agonist mode, luminescence; shares compounds with EBI2 antag; EBI2-expressing cells, 60 min; 0% vehicle, 100% 7α,25-dihydroxycholesterol control; activation, % at 5 µM; 2,400 tested, under 10 active;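 active = activation of at least 50%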
bGal counter = E. coli beta-galactosidase enzyme inhibition, confirmation, counter-screen for EBI2 antagonist project, biochemical, luminescence, single concentration; shares compounds with EBI2 antag; purified beta-galactosidase, luminescent Galacton Star, 15 min; inhibition, % at 5 µM; 1% of 2,400 active;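 active = replicate-average signal at least 3 plate SD below neutral wells, shown as high inhibition, flagging enzyme-inhibiting false positives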;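 also: 0% = DMSO wells with enzyme and 100% = wells lacking enzyme; higher means stronger loss of beta-gal luminescence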
An asterisk follows results filed as active; . = no result shown. Shown are actives, neighbours in structure and some others; about 1.5% of the full set was active somewhere.

SMILES | APJ antag | CCR6 antagonist | APJ ag | CXCR6 block | EBI2 antag | EBI2 antag conf | EBI2 agonist | bGal counter
O=C(Nc1ccc2ccccc2n1)c1ccc(Cl)cc1 | 6 | 10 | -2 | 5 | 61* | 39 | -1 | 7
CCCCN(C=O)c1c(CC)nc2c(OCc3cccc(Cl)c3)cccn12 | . | . | . | 5 | 12 | . | . | .
O=C(OCC(=O)N1CCOCC1)c1cncc(Br)c1 | . | . | . | -5 | -1 | . | . | .
COc1ccc(-n2c(Cc3cccn3C)nnc2SCC(=O)Nc2cccc(F)c2)cc1 | 26 | 12 | -6 | 1 | 56* | 7 | -1 | -9
COc1ccc(S(=O)(=O)N2CCN(C(=O)COc3ccc(C)c(C)c3)CC2)cc1OC | -7 | 3 | 3 | 6 | 77* | 32 | -2 | -12
O=C(NC(Sc1ccc(Cl)cc1)C(=O)O)c1ccccc1 (stereo not given) | . | . | . | -4 | 13 | . | . | .
O=C(Nc1ccc2c(c1)OCCO2)C(c1ccnc2ccccc12)N1CCN(C/C=C/c2ccccc2)CC1 (stereo not given) | . | . | . | -4 | 50* | 42 | 0 | -1
COc1ccc(CNC(=O)C[C@H]2C[C@H](C(=O)N3CCOCC3)[C@@]3(CCC4CCCC4)c4[nH]c5cc(CCC(=O)N(C)C)ccc5c4CCN3C2=O)cc1OC | . | 28 | . | -1 | -3 | . | . | .
Cc1ccc(N2CCN(c3ccc(C)cc3)C2c2ccncc2)cc1 | 1 | 0 | 2 | 3 | 51* | 21 | -1 | -8
O=C(Nc1nc(-c2ccc(Oc3ccccc3)cc2)cs1)C1=COCCO1 | 7 | 9 | -1 | -10 | 74* | 32 | -1 | 8
O=C1N=C(N2CCCCC2)SC1=C1CCCCC1 | 8 | 5 | -3 | -1 | -3 | . | . | .
CCOc1ccc(NC(=O)c2ccc(OC)cc2)cc1 | 9 | -3 | -3 | 1 | 13 | . | . | .
COC(=O)C1CCN(c2nc3ccccc3nc2C(C#N)C(=O)NCCc2ccccc2)CC1 (stereo not given) | 18 | 26 | -5 | 10 | 67* | 14 | -2 | -11
Cc1ccc2oc(=O)n(CCCOc3ccccc3C)c2c1 | 9 | 8 | -2 | 9 | 44* | 39 | 1 | 8
N#Cc1ccccc1NC(=O)CSC1=Nc2ccccc2C2CC=NN12 (stereo not given) | 12 | 13 | -3 | -11 | -1 | . | . | .
O=C(OCc1nnc(-c2ccc([N+](=O)[O-])cc2)o1)C1CCN(C(=O)c2ccc(Cl)cc2)CC1 | -27 | 4 | 4 | -18 | 50* | 15 | 4 | 4
Cc1ccc(C)c(S(=O)(=O)N2CCN(C(=O)CCNC(=O)c3ccc(Br)cc3)CC2)c1 | 20 | 6 | -2 | 3 | 75* | 33 | 1 | 2
O=C(NCCc1ccc(Cl)cc1)C1CCN(S(=O)(=O)c2ccc(Br)s2)CC1 | 3 | 11 | -5 | -3 | 51* | 11 | -1 | -10
CCOC(=O)N1CCN(C(=O)C[C@@H]2C[C@@]3(C(=O)OCC)CCCC=C3N(CCC3=CCCCC3)C2=O)CC1 | . | . | . | . | -3 | . | . | .
O=C1C=C(c2ccc(O)cc2)C[C@@H](c2ccc3c(c2)OCO3)C1 | 0 | 18 | -3 | 6 | 16 | . | . | .
CC1CN(C(=O)COC(=O)[C@@H](NC(=O)c2ccccc2Cl)C(C)C)CC(C)O1 (stereo not given in full) | -7 | -3 | -3 | -9 | -3 | . | . | .
C[C@@H]1CN([C@@H](C)CO)C(=O)CCCn2nncc2CO[C@@H]1CN(C)C(=O)Nc1ccc2c(c1)OCO2 | . | . | . | -8 | -9 | . | . | .
CC1=C(C(=O)N(C)C)CC(CC(=O)NCc2cccs2)C(=O)N1Cc1ccc(C(C)(C)C)cc1 (stereo not given) | . | . | . | -1 | 4 | . | . | .
Clc1ccc(Oc2ncnc3oc(-c4ccccc4)cc23)cc1 | 13 | 0 | -3 | 4 | 10 | . | . | .
CC(C)C[C@H]1CNC(=O)C(=O)N1C[C@@H]1CCCN1C[C@H](Cc1ccc(O)cc1)N1C[C@H](Cc2ccccc2)N(CC2CCCCC2)C(=O)C1=O | . | . | . | 1 | 1 | . | . | .
SMILES | APJ antag | CCR6 antagonist | APJ ag | CXCR6 block | EBI2 antag | EBI2 antag conf | EBI2 agonist | bGal counter
COc1ncc(-c2ccc(N3C(c4ccc([N+](=O)[O-])cc4)=Cc4ccccc4C3CC(C)=O)cc2)cn1 (stereo not given) | . | . | . | 0 | 6 | . | . | .
O=C(Nc1ccccc1)c1ccc(CN2CCC(Cc3ccccc3)CC2)cc1 | 9 | 19 | -4 | 11 | 65* | 32 | -1 | 6
Cc1nc(N2CCCCC2)c2c(C)c(C(=O)Nc3cccc(C(F)(F)F)c3)sc2n1 | -1 | -33 | 4 | -12 | 53* | 25 | 2 | 6
CCn1c(SCc2ccccc2Cl)nc2nc3c(cc2c1=O)CCCC3 | . | 23 | . | 20 | 57* | 41 | 0 | 3
COc1ccc([C@H]2CC(=O)C=C(c3ccc(Cl)c(F)c3)C2)cc1 | 15 | 15 | -2 | -4 | 51* | 52* | -1 | -6
CC(C)Sc1ccc(C(=O)Nc2ccc(F)cc2F)cn1 | -8 | 13 | -1 | 8 | 45* | 20 | 0 | 12
CCOC(=O)c1sc2nc(C)nc(NCc3ccc(F)cc3)c2c1C | -9 | 2 | 1 | 4 | 45* | 43 | 0 | -1
CC(NC(=O)C(=O)NCCc1c[nH]c2ccccc12)c1ccccc1 (stereo not given) | 5 | -1 | 1 | 14 | 61* | 34 | 1 | 7
Cc1c(Nc2nc(-c3ccc(Cl)cc3)cs2)c(=O)n(-c2ccccc2)n1C | -13 | 1 | -4 | 2 | -7 | . | . | .
N#Cc1c(Nc2ccccc2)c(/C=N/N=C/c2ccccc2)c[nH]c1=O | 10 | 13 | -1 | 4 | 96* | 85* | -2 | -6
Cc1cc(C)c(S(=O)(=O)N2CCN(C(=O)c3ccc(-n4nc(C)c(Cl)c4C)cc3)CC2)c(C)c1 | . | 4 | . | 3 | 94* | 68* | 0 | -11
COc1ccc(-c2sc3ccccc3c2-c2cc(OC)ccc2C=O)cc1 | . | . | . | 6 | -6 | . | . | .
CN(C)S(=O)(=O)N1CCN(CC(O)COc2ccc3cc(Br)ccc3c2)CC1 (stereo not given) | 1 | -7 | 2 | -14 | 85* | 67* | 1 | 9
COc1ccc(CNc2oc(COc3ccccc3Cl)nc2C#N)cc1 | 4 | 5 | -3 | 6 | 35 | . | . | .
O=C1NC[C@H](CCCCN2C[C@H](Cc3ccccc3)N(Cc3ccccc3)C(=O)C2=O)N(CCC2CCCCC2)C1=O | . | . | . | 0 | -2 | . | . | .

Source: PubChem (Sanford-Burnham Center for Chemical Genomics)
